One molecule from ChEMBL document CHEMBL4261600 (Eur J Med Chem, 2018) can be followed below.

The target in data set [1] is Calcium/calmodulin-dependent protein kinase type II subunit beta (Homo sapiens) (UniProt Q13554). The data set can be described thus: Binding affinity to wild-type human partial length CAMK2B (M1 to Q380 residues) expressed in bacterial expression system assessed as remaining unbound target protein level at 1000 nM by Kinomescan method relative to control. Summed up: (§1)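 Profiled in a KINOMEscan binding panel with the inhibitor at a single concentration of 1 μM. Binding to each kinase was read out as percent of control, relative to a DMSO control. Strong binders were defined as those with a percent control value below 1.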

Data set [2] deals with Serine/threonine-protein kinase tousled-like 2 (Homo sapiens) (UniProt Q86UE8). Kind of data set: Binding affinity to wild-type human partial length TLK2 (E424 to N749 residues) expressed in bacterial expression system assessed as remaining unbound target protein level at 1000 nM by Kinomescan method relative to control.
Data set [3] has as its target Fibroblast growth factor receptor 3 (Homo sapiens) (UniProt P22607). Kind of data set: Binding affinity to wild-type human partial length FGFR3 (R442 to S771 residues) expressed in bacterial expression system assessed as remaining unbound target protein level at 1000 nM by Kinomescan method relative to control.
The target in data set [4] is Homeodomain-interacting protein kinase 3 (Homo sapiens) (UniProt Q9H422). Kind of data set: Binding affinity to wild-type human partial length HIPK3 (M153 to N562 residues) expressed in mammalian expression system assessed as remaining unbound target protein level at 1000 nM by Kinomescan method relative to control. Summed up: (§2)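 KINOMEscan binding panel of 468 kinases/mutants. Inhibitor was tested at a single concentration of 1 μM. Binding is reported as percent of control, defined relative to a DMSO control.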

Data set [5] deals with Serine/threonine-protein kinase Nek6 (Homo sapiens) (UniProt Q9HC98). Kind of data set: Binding affinity to wild-type human full length NEK6 (M8 to T313 residues) expressed in bacterial expression system assessed as remaining unbound target protein level at 1000 nM by Kinomescan method relative to control. Summed up:
(§3)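 KINOMEscan competition binding profile across a panel of 468 kinases and mutants, with the inhibitor tested at a single concentration of 1 μM. Binding is reported as percent of control, meaning signal relative to a DMSO control.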

Data set [6] has as its target Rhodopsin kinase GRK7 (Homo sapiens) (UniProt Q8WTQ7). Kind of data set: Binding affinity to wild-type human full length GRK7 (M1 to L553 residues) expressed in mammalian expression system assessed as remaining unbound target protein level at 1000 nM by Kinomescan method relative to control. Summed up: (§4)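 Single-point competition binding screen across a panel of 468 kinases and mutants, with the inhibitor at 1 μM. Binding is read out as percent of a DMSO control, and targets below 1 percent control were classed as strong binders.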

Data set [7] addresses Cyclin-dependent kinase-like 1 (Homo sapiens) (UniProt Q00532). The data set can be described thus: Binding affinity to wild-type human full length CDKL1 (M1 to I358 residues) expressed in mammalian expression system assessed as remaining unbound target protein level at 1000 nM by Kinomescan method relative to control. Summed up: as §4
Data set [8] has as its target Homeodomain-interacting protein kinase 4 (Homo sapiens) (UniProt Q8NE63). The data set can be described thus: Binding affinity to wild-type human partial length HIPK4 (M1 to V384 residues) expressed in bacterial expression system assessed as remaining unbound target protein level at 1000 nM by Kinomescan method relative to control. Summed up:
as §2

Data set [9] concerns the target Serine/threonine-protein kinase pim-3 (Homo sapiens) (UniProt Q86V86). Kind of data set: Binding affinity to wild-type human partial length PIM3 (G16 to A317 residues) expressed in bacterial expression system assessed as remaining unbound target protein level at 1000 nM by Kinomescan method relative to control.
For data set [10], the system named is Receptor-type tyrosine-protein kinase FLT3 (Homo sapiens), P36888 [K663Q]. The data set can be described thus: Binding affinity to human partial length FLT3 K663Q mutant (V592 to Y969 residues) expressed in bacterial expression system assessed as remaining unbound target protein level at 1000 nM by Kinomescan method relative to control. An outline of the steps: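 KINOMEscan competition-binding profiling across the panel of 468 kinases and mutants, with inhibitor tested at 1 μM. Binding is expressed as percent of control, with DMSO as the reference control.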

Data set [11] deals with Bone morphogenetic protein receptor type-1B (Homo sapiens) (UniProt O00238). The data set can be described thus: Binding affinity to wild-type human partial length BMPR1B (D178 to L502 residues) expressed in mammalian expression system assessed as remaining unbound target protein level at 1000 nM by Kinomescan method relative to control.
Data set [12] deals with Tyrosine-protein kinase SYK (Homo sapiens) (UniProt P43405). The data set can be described thus: Binding affinity to wild-type human partial length SYK (D354 to N635 residues) expressed in bacterial expression system assessed as remaining unbound target protein level at 1000 nM by Kinomescan method relative to control.
Data set [13] has as its target NUAK family SNF1-like kinase 1 (Homo sapiens) (UniProt O60285). Kind of data set: Binding affinity to wild-type human partial length ARK5 (E25 to I332 residues) expressed in bacterial expression system assessed as remaining unbound target protein level at 1000 nM by Kinomescan method relative to control. An outline of the steps: as §1
Data set [14] in a line: MRT (0 to infinity) in Sprague-Dawley rat at 3 mg/kg, iv by LC-MS/MS analysis. The class given is ADME, organism-based. As to conditions: in vivo.
Data set [15] concerns the target G protein-coupled receptor kinase 4 (Homo sapiens) (UniProt P32298). Kind of data set: Binding affinity to wild-type human full length GRK4 (M1 to C578 residues) expressed in bacterial expression system assessed as remaining unbound target protein level at 1000 nM by Kinomescan method relative to control. Summed up: as §4
The target of data set [16] is Ribosomal protein S6 kinase alpha-2 (Homo sapiens) (UniProt Q15349). The data set can be described thus: Binding affinity to wild-type human partial length C-terminal RSK3 kinase domain 2 (V403 to K700 residues) expressed in bacterial expression system assessed as remaining unbound target protein level at 1000 nM by Kinomescan method relative to control. Summed up: as §1

The target of data set [17] is Cyclin-dependent kinase 11B (Homo sapiens, UniProt P21127). The data set can be described thus: Binding affinity to wild-type human partial length CDK11 (M1 to N360 residues) expressed in bacterial expression system assessed as […] at 1000 nM after 1 hr by Kinomescan method relative to control.
For data set [18], the system named is Mycobacterium tuberculosis. Kind of data set: Binding affinity to wild-type Mycobacterium tuberculosis partial length PKNB (M1 to G279 residues) expressed in mammalian expression system assessed as remaining unbound target protein level at 1000 nM by Kinomescan method relative to control. Summed up: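 KINOMEscan competition binding panel run at 1 μM inhibitor; binding reported as percent of DMSO control (remaining target bound versus vehicle).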

For data set [19], the target named is Testis-specific serine/threonine-protein kinase 3 (Homo sapiens) (UniProt Q96PN8). The data set can be described thus: Binding affinity to wild-type human full length TSSK3 (M1 to T268 residues) expressed in mammalian expression system assessed as remaining unbound target protein level at 1000 nM by Kinomescan method relative to control. Summed up:
as §3

Data set [20] has as its target Serine/threonine-protein kinase Chk1 (Homo sapiens) (UniProt O14757). The data set can be described thus: Binding affinity to wild-type human partial length CHEK1 (M1 to G289 residues) expressed in bacterial expression system assessed as remaining unbound target protein level at 1000 nM by Kinomescan method relative to control. An outline of the steps: as §3

As usually defined, the MRT inf is the average time that molecules of a dose stay in the body.

Testis-specific serine/threonine-protein kinase 3 (Homo sapiens), sequence (Q96PN8 whole entry, the tested form may be a part): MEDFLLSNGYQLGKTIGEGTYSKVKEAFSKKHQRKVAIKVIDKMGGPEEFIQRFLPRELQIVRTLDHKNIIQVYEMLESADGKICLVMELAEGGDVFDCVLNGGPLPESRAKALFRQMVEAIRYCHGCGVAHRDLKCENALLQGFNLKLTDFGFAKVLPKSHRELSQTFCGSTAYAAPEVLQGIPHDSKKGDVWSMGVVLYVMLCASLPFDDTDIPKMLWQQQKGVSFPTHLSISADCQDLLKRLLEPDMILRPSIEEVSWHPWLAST
Homeodomain-interacting protein kinase 4 (Homo sapiens), sequence (Q8NE63 whole entry, the tested form may be a part): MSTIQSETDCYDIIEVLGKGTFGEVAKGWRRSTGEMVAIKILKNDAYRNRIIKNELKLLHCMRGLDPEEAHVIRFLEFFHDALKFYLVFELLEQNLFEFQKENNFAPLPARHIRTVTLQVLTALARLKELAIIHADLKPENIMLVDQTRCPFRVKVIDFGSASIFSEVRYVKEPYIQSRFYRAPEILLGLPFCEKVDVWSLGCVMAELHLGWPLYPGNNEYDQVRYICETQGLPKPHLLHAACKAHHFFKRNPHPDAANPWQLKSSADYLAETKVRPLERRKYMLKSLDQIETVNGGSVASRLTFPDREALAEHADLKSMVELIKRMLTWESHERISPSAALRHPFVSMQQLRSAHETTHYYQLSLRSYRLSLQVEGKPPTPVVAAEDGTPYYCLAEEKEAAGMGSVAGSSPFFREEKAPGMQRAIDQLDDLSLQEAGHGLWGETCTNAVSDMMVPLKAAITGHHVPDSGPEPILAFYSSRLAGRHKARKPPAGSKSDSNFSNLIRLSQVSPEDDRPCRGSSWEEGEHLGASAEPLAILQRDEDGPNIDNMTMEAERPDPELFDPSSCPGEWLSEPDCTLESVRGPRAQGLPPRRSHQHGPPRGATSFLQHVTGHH
Cyclin-dependent kinase 11B, sequence (P21127 whole entry, the tested form may be a part): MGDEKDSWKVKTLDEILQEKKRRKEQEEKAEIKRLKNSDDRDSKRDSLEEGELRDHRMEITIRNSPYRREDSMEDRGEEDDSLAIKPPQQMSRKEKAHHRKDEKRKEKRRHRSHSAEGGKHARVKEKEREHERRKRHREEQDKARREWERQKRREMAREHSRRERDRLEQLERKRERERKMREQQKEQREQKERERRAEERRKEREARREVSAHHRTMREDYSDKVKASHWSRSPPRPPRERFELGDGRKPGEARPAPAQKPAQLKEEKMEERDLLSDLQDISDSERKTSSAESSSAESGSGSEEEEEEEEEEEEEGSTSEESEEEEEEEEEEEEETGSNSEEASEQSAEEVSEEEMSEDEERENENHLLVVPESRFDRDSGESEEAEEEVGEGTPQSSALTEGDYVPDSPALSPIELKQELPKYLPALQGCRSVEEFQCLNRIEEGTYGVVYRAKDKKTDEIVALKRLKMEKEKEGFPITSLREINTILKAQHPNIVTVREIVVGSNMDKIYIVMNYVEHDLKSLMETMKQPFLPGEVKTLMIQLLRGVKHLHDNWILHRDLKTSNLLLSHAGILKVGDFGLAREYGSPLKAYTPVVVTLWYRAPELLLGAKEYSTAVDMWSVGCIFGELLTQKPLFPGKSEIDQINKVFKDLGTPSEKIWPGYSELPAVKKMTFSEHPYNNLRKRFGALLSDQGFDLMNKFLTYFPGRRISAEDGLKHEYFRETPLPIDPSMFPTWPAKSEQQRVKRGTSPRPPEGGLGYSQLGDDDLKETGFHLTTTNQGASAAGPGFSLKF
Calcium/calmodulin-dependent protein kinase type II subunit beta (Homo sapiens), sequence (Q13554 whole entry, the tested form may be a part): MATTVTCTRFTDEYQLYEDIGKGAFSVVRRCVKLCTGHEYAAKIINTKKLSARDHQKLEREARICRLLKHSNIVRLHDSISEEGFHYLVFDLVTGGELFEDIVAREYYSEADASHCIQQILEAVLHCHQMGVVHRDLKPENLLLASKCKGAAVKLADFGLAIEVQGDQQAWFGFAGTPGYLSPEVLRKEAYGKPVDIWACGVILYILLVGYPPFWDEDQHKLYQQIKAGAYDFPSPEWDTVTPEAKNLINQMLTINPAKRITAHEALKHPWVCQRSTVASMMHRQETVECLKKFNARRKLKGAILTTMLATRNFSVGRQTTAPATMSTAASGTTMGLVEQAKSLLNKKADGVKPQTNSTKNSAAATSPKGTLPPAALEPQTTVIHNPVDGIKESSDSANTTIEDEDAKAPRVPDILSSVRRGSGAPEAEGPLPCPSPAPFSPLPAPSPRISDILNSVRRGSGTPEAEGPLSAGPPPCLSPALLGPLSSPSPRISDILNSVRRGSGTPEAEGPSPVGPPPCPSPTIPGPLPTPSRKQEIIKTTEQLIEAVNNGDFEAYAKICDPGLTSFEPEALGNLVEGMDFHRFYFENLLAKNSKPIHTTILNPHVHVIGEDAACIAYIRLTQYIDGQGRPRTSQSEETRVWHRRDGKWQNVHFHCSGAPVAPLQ
Rhodopsin kinase GRK7 (Homo sapiens), sequence (Q8WTQ7 whole entry, the tested form may be a part): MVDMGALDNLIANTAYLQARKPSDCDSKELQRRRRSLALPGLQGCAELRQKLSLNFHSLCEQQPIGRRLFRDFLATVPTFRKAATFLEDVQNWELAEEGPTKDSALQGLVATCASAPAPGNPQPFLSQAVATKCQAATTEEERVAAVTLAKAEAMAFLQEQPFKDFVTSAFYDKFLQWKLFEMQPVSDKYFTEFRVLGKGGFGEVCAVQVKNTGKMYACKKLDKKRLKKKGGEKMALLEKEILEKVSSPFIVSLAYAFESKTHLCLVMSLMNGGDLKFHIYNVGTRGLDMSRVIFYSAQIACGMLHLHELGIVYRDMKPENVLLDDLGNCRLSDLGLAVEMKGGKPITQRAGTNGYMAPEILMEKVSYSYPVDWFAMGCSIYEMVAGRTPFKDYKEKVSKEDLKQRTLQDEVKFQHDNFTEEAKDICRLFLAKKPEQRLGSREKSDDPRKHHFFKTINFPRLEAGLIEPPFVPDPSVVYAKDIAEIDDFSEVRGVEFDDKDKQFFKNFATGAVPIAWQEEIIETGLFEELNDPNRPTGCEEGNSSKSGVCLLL
Cyclin-dependent kinase-like 1 (Homo sapiens), sequence (Q00532 whole entry, the tested form may be a part): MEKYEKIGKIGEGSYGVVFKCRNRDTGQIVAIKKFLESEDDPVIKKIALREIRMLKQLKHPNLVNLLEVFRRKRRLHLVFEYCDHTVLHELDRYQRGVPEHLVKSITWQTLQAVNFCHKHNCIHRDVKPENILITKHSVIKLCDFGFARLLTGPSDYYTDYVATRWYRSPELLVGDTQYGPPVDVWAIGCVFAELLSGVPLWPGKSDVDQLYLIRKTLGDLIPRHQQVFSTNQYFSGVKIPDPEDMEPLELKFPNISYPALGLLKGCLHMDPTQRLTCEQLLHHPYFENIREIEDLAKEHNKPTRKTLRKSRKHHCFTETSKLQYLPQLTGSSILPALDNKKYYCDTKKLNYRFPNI
Serine/threonine-protein kinase Nek6 (Homo sapiens), sequence (Q9HC98 whole entry, the tested form may be a part): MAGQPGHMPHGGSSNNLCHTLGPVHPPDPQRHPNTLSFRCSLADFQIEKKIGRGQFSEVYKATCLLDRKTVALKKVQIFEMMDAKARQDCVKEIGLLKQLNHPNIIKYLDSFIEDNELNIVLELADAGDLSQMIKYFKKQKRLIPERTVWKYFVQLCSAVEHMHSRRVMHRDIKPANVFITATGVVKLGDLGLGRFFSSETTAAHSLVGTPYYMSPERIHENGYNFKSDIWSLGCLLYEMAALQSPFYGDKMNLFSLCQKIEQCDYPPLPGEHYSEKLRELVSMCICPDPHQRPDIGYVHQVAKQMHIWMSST
Bone morphogenetic protein receptor type-1B (Homo sapiens), sequence (O00238 whole entry, the tested form may be a part): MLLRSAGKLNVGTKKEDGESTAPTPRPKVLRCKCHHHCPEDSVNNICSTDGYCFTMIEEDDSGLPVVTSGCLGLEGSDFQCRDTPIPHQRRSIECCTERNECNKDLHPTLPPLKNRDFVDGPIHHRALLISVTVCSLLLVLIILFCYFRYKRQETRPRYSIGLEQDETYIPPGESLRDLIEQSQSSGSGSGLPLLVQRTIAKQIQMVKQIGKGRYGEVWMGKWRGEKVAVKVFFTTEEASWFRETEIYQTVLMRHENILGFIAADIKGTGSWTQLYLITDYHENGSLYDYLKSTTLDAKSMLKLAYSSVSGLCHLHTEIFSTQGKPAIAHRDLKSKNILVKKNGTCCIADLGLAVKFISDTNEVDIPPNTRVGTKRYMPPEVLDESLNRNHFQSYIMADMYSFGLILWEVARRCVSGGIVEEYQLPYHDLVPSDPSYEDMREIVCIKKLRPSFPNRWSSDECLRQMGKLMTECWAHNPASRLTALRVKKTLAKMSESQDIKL
Serine/threonine-protein kinase Chk1 (Homo sapiens), sequence (O14757 whole entry, the tested form may be a part): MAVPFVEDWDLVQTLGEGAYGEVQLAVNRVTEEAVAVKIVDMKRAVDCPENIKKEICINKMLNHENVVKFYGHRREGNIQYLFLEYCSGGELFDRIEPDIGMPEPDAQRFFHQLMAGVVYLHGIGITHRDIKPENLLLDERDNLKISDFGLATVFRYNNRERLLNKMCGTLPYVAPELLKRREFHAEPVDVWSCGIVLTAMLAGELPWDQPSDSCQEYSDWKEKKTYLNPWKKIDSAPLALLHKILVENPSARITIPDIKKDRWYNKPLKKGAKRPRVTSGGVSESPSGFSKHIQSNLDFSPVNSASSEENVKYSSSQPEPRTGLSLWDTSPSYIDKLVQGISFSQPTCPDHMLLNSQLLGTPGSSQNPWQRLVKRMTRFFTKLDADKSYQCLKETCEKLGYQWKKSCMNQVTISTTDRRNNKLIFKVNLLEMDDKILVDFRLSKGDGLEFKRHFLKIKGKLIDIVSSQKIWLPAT

For `COCCN[C@H]1CC[C@H](Nc2cc(-c3csc(NCC4(C#N)CCOCC4)n3)c(Cl)cn2)CC1`, the Activity in data set [1] was determined as 100%; in data set [2] it was 99%; in [3] it was 89%; in data set [4], 86%; in [5] it was 94%; in data set [6] it was 100%. For the same molecule, the Activity in data set [7] is 96%; in [8] it was 9.9%; in data set [9] it was 65%; in data set [10], 97%; in data set [11], 84%; in data set [12] it was 93%. Further, the Activity in [13] came out at 100%; in data set [15], 96%; in [16], 92%; in data set [17] it was 100%; in [18] it was 84%; in [19], 99%. Moreover, in data set [20], the Activity stood at 91%. Moreover, the mean residence time MRT inf in data set [14] came to 6.33 h.
